Data: ChEMBL document CHEMBL4251567 (Eur J Med Chem, 2018)
Values belong to the molecule of their own block, whether it stands above or below them.

Tests used:
[1] = molecular target: Histone deacetylase 3 (Homo sapiens) (UniProt O15379); experiment: Inhibition of HDAC3 in human HeLa-S3 cell lysates assessed as remaining activity at 4 x 10^-5 M preincubated for 15 mins followed by HDAC-Glo substrate addition measured after 30 to 40 mins by […] relative to control
In short: (§1)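 Antibody-capture (ELISA-type) assay: HDAC antibody coated in carbonate/bicarbonate buffer pH 9.4, wells blocked with 5% milk in TBST. HeLa-S3 lysate added at 1 mg/mL for HDAC3, 1 h at 4 °C, then washed. Inhibitor in DMSO preincubated 15 min at RT in HDAC-Glo buffer. HDAC-Glo reagent added, luminescence read after 30-40 min. Concentrations are final. Background = no-antibody well; activity given as % of DMSO control.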

[2] = molecular target: Histone deacetylase 1 (Homo sapiens) (UniProt Q13547); experiment: Inhibition of HDAC1 in human HeLa-S3 cell lysates assessed as remaining activity at 2 x 10^-5 M preincubated for 15 mins followed by HDAC-Glo substrate addition measured after 30 to 40 mins by […] relative to control
In short: (§2)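 HDAC1 was captured from HeLa-S3 lysate (100 μg/mL) onto wells precoated with anti-HDAC1 antibody (10 μg/mL, carbonate buffer pH 9.4) and milk-blocked, 1 h at 4 °C, then washed. Inhibitor in DMSO was added in HDAC-Glo buffer for 15 min at room temperature. HDAC-Glo reagent was added and luminescence read after 30-40 min. Concentrations are final. No-antibody background subtracted; % of DMSO control.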

[3] = molecular target: T1, Protein deacetylase HDAC6 (Homo sapiens) (UniProt Q9UBN7); experiment: Inhibition of HDAC6 in human HeLa-S3 cell lysates assessed as remaining activity at 1.25 x 10^-8 M preincubated for 15 mins followed by HDAC-Glo substrate addition measured after 30 to 40 mins by […] relative to control
T1 sequence (whole entry): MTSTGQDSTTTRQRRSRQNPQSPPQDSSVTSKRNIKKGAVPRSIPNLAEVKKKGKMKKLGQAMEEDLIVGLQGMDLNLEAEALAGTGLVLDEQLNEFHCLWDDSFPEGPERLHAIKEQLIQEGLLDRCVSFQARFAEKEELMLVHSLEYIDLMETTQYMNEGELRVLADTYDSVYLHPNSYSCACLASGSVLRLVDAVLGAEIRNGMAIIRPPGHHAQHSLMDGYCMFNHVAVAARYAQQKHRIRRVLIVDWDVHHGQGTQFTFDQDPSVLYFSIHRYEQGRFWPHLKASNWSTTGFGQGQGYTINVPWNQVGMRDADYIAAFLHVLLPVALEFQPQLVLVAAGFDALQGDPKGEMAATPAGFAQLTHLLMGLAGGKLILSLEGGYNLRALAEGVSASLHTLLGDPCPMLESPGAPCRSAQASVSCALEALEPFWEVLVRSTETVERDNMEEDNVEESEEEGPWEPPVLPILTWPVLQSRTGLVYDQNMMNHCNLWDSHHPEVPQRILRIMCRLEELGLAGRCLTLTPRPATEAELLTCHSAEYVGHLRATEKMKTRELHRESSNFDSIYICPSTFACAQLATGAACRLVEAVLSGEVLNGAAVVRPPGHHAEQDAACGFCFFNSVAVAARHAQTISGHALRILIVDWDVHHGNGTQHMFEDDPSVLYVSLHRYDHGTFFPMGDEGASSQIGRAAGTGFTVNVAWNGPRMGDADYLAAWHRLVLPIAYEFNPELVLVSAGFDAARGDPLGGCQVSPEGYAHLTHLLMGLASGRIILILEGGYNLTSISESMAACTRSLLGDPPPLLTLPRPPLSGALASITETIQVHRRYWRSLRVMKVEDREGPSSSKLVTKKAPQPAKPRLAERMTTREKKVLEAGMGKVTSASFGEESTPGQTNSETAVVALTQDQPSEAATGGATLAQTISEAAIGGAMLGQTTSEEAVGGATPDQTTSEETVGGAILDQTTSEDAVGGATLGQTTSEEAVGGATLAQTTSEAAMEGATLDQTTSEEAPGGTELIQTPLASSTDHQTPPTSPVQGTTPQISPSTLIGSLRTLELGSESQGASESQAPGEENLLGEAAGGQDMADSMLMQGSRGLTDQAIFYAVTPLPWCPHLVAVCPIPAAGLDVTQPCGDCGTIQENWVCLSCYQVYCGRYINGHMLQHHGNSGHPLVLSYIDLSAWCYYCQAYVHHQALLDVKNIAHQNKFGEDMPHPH
In short: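 HDAC6 captured on an anti-HDAC6 antibody-coated plate (2 μg/mL, pH 9.4 carbonate buffer, milk-blocked). HeLa-S3 lysate loaded at 1 mg/mL, 1 h at 4 °C, then washed. 15 min RT preincubation with inhibitor in DMSO; HDAC-Glo reagent added, luminescence read at 30-40 min. Concentrations are final. Background = no-antibody well; values are % activity versus DMSO control.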

[4] = molecular target: Histone deacetylase 1 (Homo sapiens) (UniProt Q13547); experiment: Inhibition of HDAC1 in human HeLa-S3 cell lysates assessed as remaining activity at 4 x 10^-5 M preincubated for 15 mins followed by HDAC-Glo substrate addition measured after 30 to 40 mins by […] relative to control; in short: as §2
[5] = molecular target: Histone deacetylase 3 (Homo sapiens) (UniProt O15379); experiment: Inhibition of HDAC3 in human HeLa-S3 cell lysates assessed as remaining activity at 5 x 10^-6 M preincubated for 15 mins followed by HDAC-Glo substrate addition measured after 30 to 40 mins by […] relative to control; in short: as §1
[6] = molecular target: Histone deacetylase 1 (Homo sapiens) (UniProt Q13547); experiment: Inhibition of HDAC1 in human HeLa-S3 cell lysates assessed as remaining activity at 1 x 10^-5 M preincubated for 15 mins followed by HDAC-Glo substrate addition measured after 30 to 40 mins by fluorimetric method relative to control; in short: as §2
[7] = molecular target: Histone deacetylase 1 (Homo sapiens) (UniProt Q13547); experiment: Inhibition of HDAC1 in human HeLa-S3 cell lysates assessed as remaining activity at 5 x 10^-6 M preincubated for 15 mins followed by HDAC-Glo substrate addition measured after 30 to 40 mins by […] relative to control; in short: as §2
[8] = molecular target: Histone deacetylase 3 (Homo sapiens) (UniProt O15379); experiment: Inhibition of HDAC3 in human HeLa-S3 cell lysates assessed as remaining activity at 8 x 10^-5 M preincubated for 15 mins followed by HDAC-Glo substrate addition measured after 30 to 40 mins by […] relative to control; in short: as §1
[9] = molecular target: Histone deacetylase 2 (Homo sapiens) (UniProt Q92769); experiment: Inhibition of HDAC2 in human HeLa-S3 cell lysates assessed as remaining activity at 4 x 10^-5 M preincubated for 15 mins followed by HDAC-Glo substrate addition measured after 30 to 40 mins by […] relative to control
In short: (§3)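 Same antibody-capture format as the other class I isoforms. HeLa-S3 lysate added at 100 μg/mL for HDAC1 and HDAC2, 1 h at 4 °C, then washed. Inhibitor in DMSO preincubated 15 min at RT; HDAC-Glo reagent added and luminescence read after 30-40 min. Concentrations are final. Signal corrected against a well without antibody; activity expressed as % of DMSO control.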

[10] = molecular target: Histone deacetylase 3 (Homo sapiens) (UniProt O15379); experiment: Inhibition of HDAC3 in human HeLa-S3 cell lysates assessed as remaining activity at 1 x 10^-5 M preincubated for 15 mins followed by HDAC-Glo substrate addition measured after 30 to 40 mins by […] relative to control; in short: as §1
[11] = molecular target: Histone deacetylase 1 (Homo sapiens) (UniProt Q13547); experiment: Inhibition of HDAC1 in human HeLa-S3 cell lysates assessed as remaining activity at 8 x 10^-5 M preincubated for 15 mins followed by HDAC-Glo substrate addition measured after 30 to 40 mins by […] relative to control
[12] = molecular target: Histone deacetylase 2 (Homo sapiens) (UniProt Q92769); experiment: Inhibition of HDAC2 in human HeLa-S3 cell lysates assessed as remaining activity at 2 x 10^-5 M preincubated for 15 mins followed by HDAC-Glo substrate addition measured after 30 to 40 mins by fluorimetric method relative to control; in short: as §3
[13] = molecular target: Histone deacetylase 2 (Homo sapiens) (UniProt Q92769); experiment: Inhibition of HDAC2 in human HeLa-S3 cell lysates assessed as remaining activity at 5 x 10^-6 M preincubated for 15 mins followed by HDAC-Glo substrate addition measured after 30 to 40 mins by […] relative to control; in short: as §3
[14] = molecular target: Histone deacetylase 3 (Homo sapiens) (UniProt O15379); experiment: Inhibition of HDAC3 in human HeLa-S3 cell lysates assessed as remaining activity at 2 x 10^-5 M preincubated for 15 mins followed by HDAC-Glo substrate addition measured after 30 to 40 mins by […] relative to control; in short: as §1
[15] = molecular target: Histone deacetylase 2 (Homo sapiens) (UniProt Q92769); experiment: Inhibition of HDAC2 in human HeLa-S3 cell lysates assessed as remaining activity at 8 x 10^-5 M preincubated for 15 mins followed by HDAC-Glo substrate addition measured after 30 to 40 mins by […] relative to control; in short: as §3
U-937 [16] = experiment: Cytotoxicity against human U937 cells assessed as cell viability at 2.5 x 10^-3 M after 44 hrs by MTT assay relative to control; assay type: functional; settings: U-937, 44 h, read-out: Activity
U-937 [17] = experiment: Cytotoxicity against human U937 cells assessed as cell viability at 200 uM after 44 hrs in presence of tubastatin by MTT assay relative to control; assay type: functional; settings: U-937, 44 h, read-out: Activity
U-937 [18] = experiment: Cytotoxicity against human U937 cells assessed as cell viability at 200 uM after 44 hrs by MTT assay relative to control; assay type: functional; settings: U-937, 44 h, read-out: Activity
U-937 [19] = experiment: Cytotoxicity against human U937 cells assessed as cell viability at 5 x 10^-3 M after 44 hrs by MTT assay relative to control; assay type: functional; settings: U-937, 44 h, read-out: Activity
U-937 [20] = experiment: Cytotoxicity against human U937 cells assessed as decrease in cell viability after 44 hrs by MTT assay; assay type: functional, cell-based; settings: Homo sapiens, U-937, 44 h
U-937 [21] = experiment: Cytotoxicity against human U937 cells assessed as cell viability at 1.25 x 10^-3 M after 44 hrs by MTT assay relative to control; assay type: functional; settings: U-937, 44 h, read-out: Activity
U-937 [22] = experiment: Cytotoxicity against human U937 cells assessed as cell viability at 5 x 10^-4 M after 44 hrs by MTT assay relative to control; assay type: functional; settings: U-937, 44 h, read-out: Activity
U-937 [23] = experiment: Cytotoxicity against human U937 cells assessed as cell viability at 80 uM after 44 hrs by MTT assay relative to control; assay type: functional; settings: U-937, 44 h, read-out: Activity
U-937 [24] = experiment: Cytotoxicity against human U937 cells assessed as cell viability at 80 uM after 44 hrs in presence of PCI-34051 by MTT assay relative to control; assay type: functional; settings: U-937, 44 h, read-out: Activity
U-937 [25] = experiment: Cytotoxicity against human U937 cells assessed as cell viability at 3 x 10^-3 M after 44 hrs by MTT assay relative to control; assay type: functional; settings: U-937, 44 h, read-out: Activity
U-937 [26] = experiment: Cytotoxicity against human U937 cells assessed as cell viability at 1 x 10^-3 M after 44 hrs by MTT assay relative to control; assay type: functional; settings: U-937, 44 h, read-out: Activity
U-937 [27] = experiment: Cytotoxicity against human U937 cells assessed as cell viability at 4 x 10^-3 M after 44 hrs by MTT assay relative to control; assay type: functional; settings: U-937, 44 h, read-out: Activity
U-937 [28] = experiment: Cytotoxicity against human U937 cells assessed as cell viability at 2.5 x 10^-4 M after 44 hrs by MTT assay relative to control; assay type: functional; settings: U-937, 44 h, read-out: Activity

Chain of Histone deacetylase 2 (Homo sapiens) (Q92769 whole entry, canonical isoform): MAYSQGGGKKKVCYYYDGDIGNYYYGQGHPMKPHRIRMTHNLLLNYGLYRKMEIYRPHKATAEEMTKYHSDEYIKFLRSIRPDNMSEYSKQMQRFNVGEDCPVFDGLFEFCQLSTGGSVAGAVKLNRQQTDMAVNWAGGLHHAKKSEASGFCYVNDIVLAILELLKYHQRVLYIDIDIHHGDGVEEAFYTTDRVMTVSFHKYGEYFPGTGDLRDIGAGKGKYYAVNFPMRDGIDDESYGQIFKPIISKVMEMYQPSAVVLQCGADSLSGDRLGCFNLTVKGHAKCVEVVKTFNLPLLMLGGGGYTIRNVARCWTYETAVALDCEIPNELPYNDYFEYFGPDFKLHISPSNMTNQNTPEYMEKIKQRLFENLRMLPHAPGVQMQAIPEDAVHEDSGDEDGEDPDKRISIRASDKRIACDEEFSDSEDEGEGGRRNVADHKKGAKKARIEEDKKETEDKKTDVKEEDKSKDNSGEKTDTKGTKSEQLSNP
Chain of Histone deacetylase 3 (Homo sapiens) (O15379 whole entry): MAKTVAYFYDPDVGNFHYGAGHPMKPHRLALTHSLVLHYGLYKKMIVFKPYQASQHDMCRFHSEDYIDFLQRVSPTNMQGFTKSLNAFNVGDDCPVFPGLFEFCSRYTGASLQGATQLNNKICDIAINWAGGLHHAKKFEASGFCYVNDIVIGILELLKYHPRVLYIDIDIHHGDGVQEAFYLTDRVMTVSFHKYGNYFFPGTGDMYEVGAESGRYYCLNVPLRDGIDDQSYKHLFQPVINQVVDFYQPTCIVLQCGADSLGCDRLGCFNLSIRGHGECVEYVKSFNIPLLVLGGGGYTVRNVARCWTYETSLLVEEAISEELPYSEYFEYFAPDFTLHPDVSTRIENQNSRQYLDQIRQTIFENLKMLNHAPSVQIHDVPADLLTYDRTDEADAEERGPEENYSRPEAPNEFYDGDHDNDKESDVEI
Chain of Histone deacetylase 1 (Homo sapiens) (Q13547 whole entry): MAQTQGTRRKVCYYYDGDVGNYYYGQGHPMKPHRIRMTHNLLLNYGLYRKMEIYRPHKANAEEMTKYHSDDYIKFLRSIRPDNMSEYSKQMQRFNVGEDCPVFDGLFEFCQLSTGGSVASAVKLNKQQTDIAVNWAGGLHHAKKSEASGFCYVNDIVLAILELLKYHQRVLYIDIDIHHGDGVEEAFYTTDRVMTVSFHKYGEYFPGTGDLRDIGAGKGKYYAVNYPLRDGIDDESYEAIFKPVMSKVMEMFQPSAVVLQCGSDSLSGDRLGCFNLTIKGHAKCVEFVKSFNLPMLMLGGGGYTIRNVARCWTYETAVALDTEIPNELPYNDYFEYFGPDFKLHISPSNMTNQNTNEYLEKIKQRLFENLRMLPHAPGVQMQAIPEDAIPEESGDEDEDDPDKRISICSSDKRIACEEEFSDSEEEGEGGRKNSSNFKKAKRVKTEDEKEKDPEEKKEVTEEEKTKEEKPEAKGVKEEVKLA

Activity [1]: 39%
Activity [2]: 53%
Activity [3]: 67%
Activity [4]: 38%
Activity [5]: 89%
Activity [6]: 72%
Activity [7]: 88%
Activity [8]: 25%
Activity [9]: 43%
Activity [10]: 77%
Activity [11]: 24%
Activity [12]: 71%
Activity [13]: 96%
Activity [14]: 54%
Activity [15]: 29%
Compound: O=C(CC[C@@H](CCCC(=O)Nc1ccccc1)Cc1ccccc1)NO

Compound: COc1ccc(Cn2ccc3ccc(C(=O)NO)cc32)cc1
viability at 2500 µM (U-937 [16]): 50%
viability at 200 µM (U-937 [17]): 13%
viability at 200 µM (U-937 [18]): 62%
viability at 5000 µM (U-937 [19]): 9%
EC50 (U-937 [20]): 210 µM
viability at 1250 µM (U-937 [21]): 71%
viability at 500 µM (U-937 [22]): 85%

Compound: CN1CCc2c(c3ccccc3n2Cc2ccc(C(=O)NO)cc2)C1 [TUBASTATIN A]
viability at 80 µM (U-937 [23]): 44%
viability at 80 µM (U-937 [24]): 13%
EC50 (U-937 [20]): 83 µM
viability at 3000 µM (U-937 [25]): 19%
viability at 1000 µM (U-937 [26]): 38%
viability at 4000 µM (U-937 [27]): 17%
viability at 500 µM (U-937 [22]): 68%
viability at 250 µM (U-937 [28]): 82%
